Results published in paper PMC3770484 (European journal of medicinal chemistry, 2013).

Legend:
[1] = tested on: tubulin (colchicine site); assay: Inhibition of [3H]colchicine binding to tubulin; settings: tubulin 1 μM, [3H]colchicine 5 μM, 10 min at 37 °C, ± SD
In short: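 Tritiated colchicine (5.0 μM) incubated with 1.0 μM tubulin and test compound at 5.0 or 1.0 μM for 10 min at 37 °C. At this point about 40-60% of maximum colchicine binding occurs in controls. Percent inhibition of binding reported. Compounds inhibiting by more than 80% at 5 μM were retested at 1 μM.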

[2] = tested on: human tumor cell line panel (A549, KB, KBvin, and DU145); assay: SRB cytotoxicity, range over the whole HTCL panel; assay type: cell-based; settings: read-out: GI50 range over HTCL panel
In short: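 Sulforhodamine B growth assay on human A-549, KB, DU145 and KBvin lines; KBvin is a vincristine-resistant, P-gp-expressing KB subline. Paclitaxel served as reference.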

SMILES	Inhibition of colchicine binding (%) inhibition ([1]; inhibitor at 1 μM) [%]	Inhibition of colchicine binding (%) inhibition ([1]; inhibitor at 5 μM) [%]	GI50 [2] [nM]
COc1ccc(/C=C\c2cc(OC)c(OC)c(OC)c2)cc1O [CA4, combretastatin A-4]	90 ± 0.2	98 ± 0.6	–
COc1ccc2c(c1)CCCN2c1nc(Cl)nc2ccccc12 [Compound 6d, N-(2′-Chloroquinazol-4′-yl)-6-methoxy-1,2,3,4-tetrahydroquinoline]	–	–	1.5 to 1.7
